Values after ≈ are worked out from the molar mass of the structure shown. Active and inactive are the calls of the source. The calls are words filed in the database; no cut-off is given here.
Key:
Pseudomonas aeruginosa = test: Antimicrobial activity against Pseudomonas aeruginosa ATCC 27853 up to 500 ug/ml by agar-dilution-streak method; assay type: functional, organism-based
Outline: (§1)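 Screened with the agar-dilution-streak method. MIC was set by broth dilution following NCCLS. Compounds were dissolved in DMSO and diluted to graded concentrations in tryptone soy broth.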

Escherichia coli = test: Antimicrobial activity against Escherichia coli ATCC 9637 up to 500 ug/ml by agar-dilution-streak method; assay type: functional, organism-based
[1] = test system: Radical scavenging activity; test: Antioxidant activity assessed as DPPH free radical scavenging activity relative to control; assay type: functional
[2] = Toxicity against brine shrimp larvae; assay type: organism-based; conditions: artemia, in vivo
Staphylococcus aureus = test: Antimicrobial activity against Staphylococcus aureus ATCC 29213 by agar-dilution-streak method; assay type: functional; outline: as §1
Klebsiella pneumoniae = test: Antimicrobial activity against Klebsiella pneumoniae ATCC 10031 up to 500 ug/ml by agar-dilution-streak method; assay type: functional, organism-based; outline: as §1
Candida albicans = test: Antimicrobial activity against Candida albicans ATCC 10231 up to 500 ug/ml by agar-dilution-streak method; assay type: functional, organism-based; outline: as §1
Salmonella enterica = test: Antimicrobial activity against Salmonella choleraesuis ATCC 14028 up to 500 ug/ml by agar-dilution-streak method; assay type: functional, organism-based
Outline: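 Salmonella choleraesuis ATCC 14028 was tested by the agar-dilution-streak method, alongside S. aureus ATCC 29213, P. aeruginosa ATCC 27853, C. albicans ATCC 10231 and K. pneumoniae ATCC 10031. Test compounds were dissolved in DMSO.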

Structure (SMILES)	Activity (Pseudomonas aeruginosa)	Activity (Escherichia coli)	Activity [1] [%]	LC50 [2] [µg/mL]	MIC (Staphylococcus aureus) [µg/mL]	Activity (Klebsiella pneumoniae)	Activity (Candida albicans)	Activity (Salmonella enterica)
C=C1C(CC2C[C@H](O)C=C2C)C(C)(C)C[C@H]1O (stereo partly specified) [GODOTOL A]	inactive	inactive	< 10	290 (≈ 1230 µM)	250 (≈ 1060 µM)	inactive	inactive	inactive
C=C1C[C@@H](O)C=C(C)C2C1CC[C@@H](O)C2(C)C (stereo partly specified) [GODOTOL B]	inactive	inactive	< 10	540 (≈ 2280 µM)	500 (≈ 2120 µM)	inactive	inactive	inactive

Source: ChEMBL document CHEMBL1148956, “New sesquiterpenes from Pluchea arabica” (J Nat Prod, 2004)
